Source: ChEMBL document CHEMBL4411315, “Discovery of Novel Dual Histone Deacetylase and Mammalian Target of Rapamycin Target Inhibitors as a Promising Strategy for Cancer Therapy” (J Med Chem, 2019)
Active and inactive are the calls of the source. The calls are words filed in the database; no cut-off is given here.

Tests used:
[1] = molecular target: Serine/threonine-protein kinase mTOR (Homo sapiens, UniProt P42345); assay: Inhibition of mTOR in human MV4-11 cells assessed as decrease in p70S6K phosphorylation at Thr 389 residues at 0.01 to 10 uM after 24 hrs by Western blot analysis; assay type: cell-based
How it was run: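 Treatment of MV4-11 cells lasted 24 h at 0.01, 0.1, 1 and 10 μM. Lysis in RIPA buffer and BCA quantitation, then 30 μg protein by SDS-PAGE, PVDF transfer, 5% milk block, primary antibody overnight at 4 °C, HRP secondary 1 h and ECL detection. p-p70S6K (T389), p-4EBP1 (S65), p-Akt (S473) and p-ERK were probed.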

MM1.S [2] = assay: Induction of apoptosis in human MM1S cells assessed as early apoptotic cells at 40 nM after 48 hrs by Annexin V-FITC/propidium iodide staining-based flow cytometric analysis (reference value: 0.38%); assay type: functional
[3] = Toxicity against NOD/SCID mouse xenografted with human MM1S cells assessed as mouse survival at 10 mg/kg, iv administered every 2 days for 5 days; assay type: organism-based; settings: in vivo
How it was run: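 Female NOD/SCID mice, 5-6 weeks old, received 10^7 MM1S cells in 100 μL serum-free RPMI 1640 s.c. into the right flank. At 100-200 mm3 tumours they were randomised, 6 mice per group. Tumours were measured by caliper every 2 days. At the end, tumours were excised and weighed. Survivors are reported per group.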

MV4-11 [4] = assay: Induction of apoptosis in human MV4-11 cells assessed as necrotic cells at 80 nM after 48 hrs by Annexin V-FITC/propidium iodide staining-based flow cytometric analysis (reference value: 0.17%); assay type: functional
MM1.S [5] = assay: Induction of apoptosis in human MM1S cells assessed as viable cells at 160 nM after 48 hrs by Annexin V-FITC/propidium iodide staining-based flow cytometric analysis (reference value: 98.9%); assay type: functional; settings: read-out: Activity
HCT-116 = assay: Antiproliferative activity against human HCT116 cells after 72 hrs by MTT assay; assay type: functional, cell-based; settings: HCT-116, 72 h
MV4-11 [6] = assay: Induction of apoptosis in human MV4-11 cells assessed as necrotic cells at 320 nM after 48 hrs by Annexin V-FITC/propidium iodide staining-based flow cytometric analysis (reference value: 0.17%); assay type: functional
MV4-11 [7] = assay: Cell cycle arrest in human MV4-11 cells assessed as accumulation at G2/M phase at 2.5 nM after 24 hrs by propidium iodide/RNase staining-based FACS analysis (reference value: 18.79%); assay type: functional
MM1.S [8] = assay: Cell cycle arrest in human MM1S cells assessed as accumulation at S phase at 2.5 nM after 24 hrs by propidium iodide/RNase staining-based FACS analysis (reference value: 24.49%); assay type: functional
Histone deacetylase 9 = Histone deacetylase 9 (Homo sapiens, UniProt Q9UKV0); assay: Inhibition of recombinant full length C-terminal His-tagged human HDAC9 expressed in baculovirus expression system using Ac-peptide-AMC as substrate preincubated for 15 mins followed by substrate addition and measured after 1 hr by fluorescence assay
Chain of Histone deacetylase 9 (Q9UKV0 whole entry): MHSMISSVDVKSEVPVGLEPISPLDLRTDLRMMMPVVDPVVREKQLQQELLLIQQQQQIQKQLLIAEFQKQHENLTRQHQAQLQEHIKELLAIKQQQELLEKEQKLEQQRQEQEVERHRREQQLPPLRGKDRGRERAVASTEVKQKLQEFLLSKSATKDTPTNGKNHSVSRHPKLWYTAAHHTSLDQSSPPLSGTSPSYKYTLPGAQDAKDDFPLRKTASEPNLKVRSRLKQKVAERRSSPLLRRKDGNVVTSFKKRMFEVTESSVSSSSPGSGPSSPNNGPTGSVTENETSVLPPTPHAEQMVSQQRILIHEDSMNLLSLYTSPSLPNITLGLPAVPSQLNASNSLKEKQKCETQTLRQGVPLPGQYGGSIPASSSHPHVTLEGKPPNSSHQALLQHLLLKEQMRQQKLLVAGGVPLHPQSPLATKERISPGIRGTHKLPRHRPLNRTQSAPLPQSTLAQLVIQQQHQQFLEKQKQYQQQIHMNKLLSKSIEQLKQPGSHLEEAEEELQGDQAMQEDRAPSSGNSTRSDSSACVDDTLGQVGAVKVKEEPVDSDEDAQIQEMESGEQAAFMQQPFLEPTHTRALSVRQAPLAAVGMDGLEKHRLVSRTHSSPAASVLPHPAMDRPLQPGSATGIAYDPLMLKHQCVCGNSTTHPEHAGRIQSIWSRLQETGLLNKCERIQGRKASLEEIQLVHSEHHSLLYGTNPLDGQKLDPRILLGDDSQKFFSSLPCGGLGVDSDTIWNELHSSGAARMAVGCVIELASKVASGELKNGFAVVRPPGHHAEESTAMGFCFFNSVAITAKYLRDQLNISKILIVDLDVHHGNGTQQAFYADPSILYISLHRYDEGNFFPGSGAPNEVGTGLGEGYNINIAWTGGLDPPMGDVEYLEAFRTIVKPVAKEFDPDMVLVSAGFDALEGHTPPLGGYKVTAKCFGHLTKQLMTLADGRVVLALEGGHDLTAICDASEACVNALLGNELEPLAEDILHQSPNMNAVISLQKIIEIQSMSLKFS

MM1.S [9] = assay: Induction of apoptosis in human MM1S cells assessed as necrotic cells at 10 nM after 48 hrs by Annexin V-FITC/propidium iodide staining-based flow cytometric analysis (reference value: 0.32%); assay type: functional
MV4-11 [10] = assay: Cell cycle arrest in human MV4-11 cells assessed as accumulation at S phase at 5 nM after 24 hrs by propidium iodide/RNase staining-based FACS analysis (reference value: 36.42%); assay type: functional
MV4-11 [11] = assay: Induction of apoptosis in human MV4-11 cells assessed as viable cells at 20 nM after 48 hrs by Annexin V-FITC/propidium iodide staining-based flow cytometric analysis (reference value: 84.1%); assay type: functional; settings: MV4-11, 48 h, read-out: Activity
MV4-11 [12] = assay: Cell cycle arrest in human MV4-11 cells assessed as accumulation at G0/G1 phase at 10 nM after 24 hrs by propidium iodide/RNase staining-based FACS analysis (reference value: 44.79%); assay type: functional
MV4-11 [13] = assay: Induction of apoptosis in human MV4-11 cells assessed as necrotic cells at 20 nM after 48 hrs by Annexin V-FITC/propidium iodide staining-based flow cytometric analysis (reference value: 0.17%); assay type: functional
MV4-11 [14] = assay: Antiproliferative activity against human MV4-11 cells after 72 hrs by MTT assay; assay type: functional, cell-based; settings: MV4-11, 72 h
MV4-11 [15] = assay: Induction of apoptosis in human MV4-11 cells assessed as necrotic cells at 160 nM after 48 hrs by Annexin V-FITC/propidium iodide staining-based flow cytometric analysis (reference value: 0.17%); assay type: functional
MV4-11 [16] = assay: Induction of apoptosis in human MV4-11 cells assessed as early apoptotic cells at 80 nM after 48 hrs by Annexin V-FITC/propidium iodide staining-based flow cytometric analysis (reference value: 10.7%); assay type: functional
MM1.S [17] = assay: Cell cycle arrest in human MM1S cells assessed as accumulation at S phase at 10 nM after 24 hrs by propidium iodide/RNase staining-based FACS analysis (reference value: 24.49%); assay type: functional
MV4-11 [18] = assay: Cell cycle arrest in human MV4-11 cells assessed as accumulation at G0/G1 phase at 5 nM after 24 hrs by propidium iodide/RNase staining-based FACS analysis (reference value: 44.79%); assay type: functional
MV4-11 [19] = assay: Cell cycle arrest in human MV4-11 cells assessed as accumulation at S phase at 10 nM after 24 hrs by propidium iodide/RNase staining-based FACS analysis (reference value: 36.42%); assay type: functional
MV4-11 [20] = assay: Induction of apoptosis in human MV4-11 cells assessed as early apoptotic cells at 160 nM after 48 hrs by Annexin V-FITC/propidium iodide staining-based flow cytometric analysis (reference value: 10.7%); assay type: functional
MM1.S [21] = assay: Induction of apoptosis in human MM1S cells assessed as late apoptotic cells at 20 nM after 48 hrs by Annexin V-FITC/propidium iodide staining-based flow cytometric analysis (reference value: 0.42%); assay type: functional
MM1.S [22] = assay: Induction of apoptosis in human MM1S cells assessed as late apoptotic cells at 320 nM after 48 hrs by Annexin V-FITC/propidium iodide staining-based flow cytometric analysis (reference value: 0.42%); assay type: functional
[23] = molecular target: FKBP12A/mTOR (Homo sapiens) (UniProt P62942+P42345); assay: Inhibition of human recombinant MTOR/FKBP12 expressed in mammalian expression system assessed as residual activity at 1 uM
Chain of FKBP12A/mTOR (Homo sapiens) (P62942 2-108 limits assumed, other chains not shown): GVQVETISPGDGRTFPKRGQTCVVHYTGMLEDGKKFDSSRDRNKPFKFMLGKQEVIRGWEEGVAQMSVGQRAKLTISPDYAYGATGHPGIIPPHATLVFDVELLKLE
How it was run: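 Radiometric kinase panel (99 kinases) run at 1 μM inhibitor in duplicate with [γ-33P]ATP, kinase-specific buffer and substrate at room temperature. The reaction was started with Mg/ATP and stopped with 0.5% phosphoric acid, then spotted on P30 filtermat, washed and scintillation counted. Results are expressed as % remaining activity versus DMSO control.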

[24] = molecular target: PI3-kinase p110-alpha/p85-alpha (Homo sapiens) (UniProt P27986+P42336); assay: Inhibition of recombinant human full length N-terminal His-tagged/untagged p110alpha/p85alpha expressed in baculovirus expression system at 100 nM using PIP2 as substrate after 1 hr by Kinase-Glo reagent-based assay relative to control
How it was run: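 PI3Kα (p110α/p85α) incubated with PIP2 substrate and ATP in kinase buffer for 1 h at room temperature. Kinase-Glo reagent was then added for 15 min before luminescence read-out. Inhibition rate at 100 or 1000 nM is the mean of at least two experiments.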

## C[C@@H]1CN(C(=O)Nc2ccc(-c3nc(N4CCOCC4)c4cnn(CCCCCCC(=O)NO)c4n3)cc2)CCO1
[1]
  inhibition: Active
MM1.S [2]
  Activity: 4.81%
[3]
  Activity: Non-Toxic
MV4-11 [4]
  Activity: 1.86%
MM1.S [5]
  viability at 0.16 µM: 13.8%
HCT-116
  IC50: 17.2 nM
MV4-11 [6]
  Activity: 1.62%
MV4-11 [7]
  Activity: 18.2%
MM1.S [8]
  Activity: 21.59%
Histone deacetylase 9
  IC50: > 1000 nM
MM1.S [9]
  Activity: 0.31%
MV4-11 [10]
  Activity: 21.32%
MV4-11 [11]
  viability at 0.02 µM: 20.6%
MV4-11 [12]
  Activity: 65.4%
MV4-11 [13]
  Activity: 2.84%
MV4-11 [14]
  IC50: 4.05 nM
MV4-11 [15]
  Activity: 1.13%
MV4-11 [16]
  Activity: 37.6%
MM1.S [17]
  Activity: 12.6%
MV4-11 [18]
  Activity: 64.69%
MV4-11 [19]
  Activity: 23.42%
MV4-11 [20]
  Activity: 34.7%
MM1.S [21]
  Activity: 4.78%
MM1.S [22]
  Activity: 62%
[23]
  inhibition: Active
[24]
  inhibition: 28.3%
